{
  "source": "paper PMC10339703",
  "about": "(Clinical and Translational Science, 2023)",
  "key": {"[1]": {"experiment": "Plasma and urine pharmacokinetics, part I SAD study", "type": "in vivo, human", "details": "for CL/F / Fe0‐72h (fraction excreted in urine): geometric mean (geometric CV%)", "procedure,_shortened": "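Healthy adults randomized 6:2 to oral test compound or placebo (n = 8/cohort), fasted ≥10 h, no food ≥4 h postdose. Solution given as 150 mL in diluted Ora-Sweet plus 90 mL water rinse. Plasma sampled predose to 72 h. UHPLC-MS/MS with deuterated internal standard; plasma 2.5–1000 μg/L (LLOQ 2.5), urine 2–800 μg/L (LLOQ 2.0). Noncompartmental analysis; power-model ln-regression of Cmax/AUC on dose, slope with 90% CI.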"}, "[2]": {"type": "in vivo, human", "details": "for CL/F / Fe0‐12h (fraction excreted in urine) / Accumulation ratio (based on AUCτ): geometric mean (geometric CV%); for Tmax: human, plasma, oral, range"}, "[3]": {"experiment": "Metabolite profile in liver microsomes", "type": "in vitro ADME"}, "Pro‐C3": {"tested_on": "Pro‐C3", "experiment": "Serum PD biomarker Pro-C3", "type": "in vivo, human", "details": "MAD; statistically significant after a single dose but not after multiple doses", "procedure,_shortened": "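Oral tablets b.i.d. for 14 days (morning only day 14), 25–200 mg, in healthy adults randomized 6:2 versus placebo. Morning doses followed ≥10 h fasting; other doses came ≥1 h after a meal. Serum drawn predose and 2, 4, 6, 12 h after day 1 morning dose, day 2/7 predose, and predose to 72 h after day 14 dose. Pro-C3 measured by validated ELISA; AUEC0‑12h computed.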"}, "[4]": {"details": "MAD day 1, single 100 mg tablet"}, "[5]": {"details": "MAD day 1, single 200 mg tablet"}, "[6]": {"details": "MAD day 14, 50 mg tablet b.i.d."}, "[7]": {"details": "MAD day 14, 100 mg tablet b.i.d."}, "[8]": {"details": "MAD day 14, 200 mg tablet b.i.d."}},
  "note": "Like-named read-outs stand apart in the source and are kept apart here.",
  "data": [
    {"smiles": "O[C@H]1CCCN[C@@H]1CCCn1cnc2c(Cl)c(Cl)ccc21", "note": "[Bersiporocin]", "values": [
      {"measurement": "CL/F", "setting": "[1]; SAD single 100 mg capsule", "result": "156.48 (58.10) L/h"},
      {"measurement": "Fe0‐72h (fraction excreted in urine)", "setting": "[1]; SAD single 100 mg capsule", "result": "10.01 (45.08) %"},
      {"measurement": "CL/F", "setting": "[1]; SAD single 100 mg solution", "result": "340.72 (48.72) L/h"},
      {"measurement": "Fe0‐72h (fraction excreted in urine)", "setting": "[1]; SAD single 100 mg solution", "result": "7.59 (32.47) %"},
      {"measurement": "CL/F", "setting": "[1]; SAD single 300 mg capsule", "result": "196.59 (47.06) L/h"},
      {"measurement": "Fe0‐72h (fraction excreted in urine)", "setting": "[1]; SAD single 300 mg capsule", "result": "7.42 (43.31) %"},
      {"measurement": "CL/F", "setting": "[1]; SAD single 500 mg tablet", "result": "213.75 (53.27) L/h"},
      {"measurement": "Fe0‐72h (fraction excreted in urine)", "setting": "[1]; SAD single 500 mg tablet", "result": "42.18 (180.78) %"},
      {"measurement": "CL/F", "setting": "[1]; SAD single 600 mg capsule", "result": "312.07 (222.08) L/h"},
      {"measurement": "Fe0‐72h (fraction excreted in urine)", "setting": "[1]; SAD single 600 mg capsule", "result": "3.09 (341.55) %"},
      {"measurement": "half-life", "setting": "[1]; human, plasma, oral, t 1/2, range, SAD, enteric coated capsule", "result": "6.91 to 9.9", "unit": "h"},
      {"measurement": "dose dependence of plasma concentration", "setting": "[1]; single dose of enteric coated capsule", "result": "dose‐proportional manner"},
      {"measurement": "role of renal elimination", "setting": "[1]; urine PK data from SAD or MAD", "result": "renal elimination was not the major clearance pathway"},
      {"measurement": "dose adjusted plasma exposure, CYP2D6 poor metabolizer compared to the median value in other phenotypes", "setting": "[2]; MAD", "result": "six‐ to nine‐fold higher"},
      {"measurement": "CL/F", "setting": "[2]; MAD day 1, single 25 mg tablet", "result": "175.57 (70.55) L/h"},
      {"measurement": "Fe0‐12h (fraction excreted in urine)", "setting": "[2]; MAD day 1, single 25 mg tablet", "result": "6.23 (44.75) %"},
      {"measurement": "CL/F", "setting": "[2]; MAD day 1, single 50 mg tablet", "result": "292.89 (26.44) L/h"},
      {"measurement": "Fe0‐12h (fraction excreted in urine)", "setting": "[2]; MAD day 1, single 50 mg tablet", "result": "6.09 (95.30) %"},
      {"measurement": "CL/F", "setting": "[2]; [4]", "result": "261.98 (49.54) L/h"},
      {"measurement": "Fe0‐12h (fraction excreted in urine)", "setting": "[2]; [4]", "result": "8.20 (27.21) %"},
      {"measurement": "CL/F", "setting": "[2]; [5]", "result": "266.78 (18.62) L/h"},
      {"measurement": "Fe0‐12h (fraction excreted in urine)", "setting": "[2]; [5]", "result": "8.44 (50.39) %"},
      {"measurement": "Accumulation ratio (based on AUCτ)", "setting": "[2]; MAD day 14, 25 mg tablet b.i.d.", "result": "1.94 (26.34)"},
      {"measurement": "Accumulation ratio (based on AUCτ)", "setting": "[2]; [6]", "result": "2.33 (31.42)"},
      {"measurement": "Fe0‐12h (fraction excreted in urine)", "setting": "[2]; [6]", "result": "6.09 (95.30) %"},
      {"measurement": "Accumulation ratio (based on AUCτ)", "setting": "[2]; [7]", "result": "1.88 (35.07)"},
      {"measurement": "Fe0‐12h (fraction excreted in urine)", "setting": "[2]; [7]", "result": "8.20 (27.21) %"},
      {"measurement": "Accumulation ratio (based on AUCτ)", "setting": "[2]; [8]", "result": "3.75 (36.01)"},
      {"measurement": "Fe0‐12h (fraction excreted in urine)", "setting": "[2]; [8]", "result": "8.44 (50.39) %"},
      {"measurement": "increase of AUC", "setting": "[2]; MAD, 100 to 200 mg dose group", "result": "more than four‐folds"},
      {"measurement": "dose dependence of plasma concentration", "setting": "[2]; MAD, enteric coated tablet, after single and multiple doses", "result": "dose‐proportional manner"},
      {"measurement": "time to steady‐state of plasma concentration", "setting": "[2]; MAD, enteric coated tablet, first Helmert contrast with p > 0.05", "result": 2, "unit": "days"},
      {"measurement": "Tmax", "setting": "[2]; median T max after a single dose, MAD, single dose", "result": "2.5 to 6", "unit": "h"},
      {"measurement": "Tmax", "setting": "[2]; median T max,ss, MAD, multiple doses", "result": "2 to 6", "unit": "h"},
      {"measurement": "number of metabolites identified", "setting": "[3]", "result": 21},
      {"measurement": "mean AUEC0‐12h for serum Pro‐C3 compared to the placebo‐treated group", "setting": "Pro‐C3", "result": "lower"}
    ]}
  ]
}
